Source: publication PMC3780561 (Molecular cancer therapeutics, 2013)
pIC50: −log10 of the molar value. Where two headings read alike, the source gives them in different places.

Test system: NSCLC cell lines (A549, H23 and H358)
Experiment: Cell viability, modified MTT assay, 24 h
Format: cell-based, human
Settings: read-out: 24 h-IC50
Outline: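 ATCC-sourced A549 (p53 wild-type), H23 (p53-mutant) and H358 (p53-null) cells were grown per ATCC. Viability after 24 h exposure to test compound or sulindac metabolites was measured by modified MTT assay. 24-h IC50 was derived from viability curves.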

SMILES	pIC50 (Homo sapiens, 24 h)	pIC50 (range among A549, H23 and H358 cells)
CSc1ccc(/C=C2/C(C)=C(CC(=O)O)c3cc(F)ccc32)cc1 [sulindac sulfide]	3.65 to 3.80	
CC1=C(CC(=O)O)c2cc(F)ccc2/C1=C\c1ccc(S(C)(=O)=O)cc1 [sulindac sulfone]		2.72 to 3.25
CC1=C(CC(=O)O)c2cc(F)ccc2/C1=C\c1ccc([S+](C)[O-])cc1 (stereo not drawn) [sulindac]	< 3.00	
